Source: publication PMC4110911 (Bioorganic & medicinal chemistry letters, 2014)

Tests used:
PKC = experiment: PepTag non-radioactive PKC assay; type: biochemical; conditions: read-out: IC50 value, PKC; mean ± standard deviation, triplicate
[1] = Distribution of compound in tissues and plasma after chronic oral administration; type: in vivo; conditions: CD1 mice, oral gavage 5 mg/Kg daily for 75 days, n = 4
Method in brief: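 CD1 mice: four treated, two untreated. Test compound was given by oral gavage at 5 mg/Kg once daily for 75 days. Brain, pancreas, liver, kidney, lung and plasma were then assayed for the compound by a previously reported procedure. Levels are in µM as mean ± standard deviation; ND = not detectable.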

[2] = tested on: liver transaminases, aspartate aminotransferase (AST) and alanine transaminase (ALT); experiment: Plasma liver transaminase; type: in vivo; conditions: mice, 5 mg/kg daily by oral gavage for 75 days, vs control mice

Row | SMILES | IC50 (PKC) [µM] | Concentration of 3, Kidney [1] [µM] | Concentration of 3, Liver [1] [µM] | Concentration of 3, Pancreases [1] [µM] | Concentration of 3, Plasma [1] [µM] | ALT enzyme activity in plasma [2] | AST enzyme activity in plasma [2]
3 | COc1cc(NCc2ccc(O)cc2)c2nccc(C)c2c1Oc1cccc(C(F)(F)F)c1 [Compound 3] | 240 ± 21.2 | 16.1 ± 2.1 | 7.1 ± 0.6 | 26.5 ± 6.6 | 4.5 ± 0.3 | No significant difference | No significant difference
4 | COc1cc(NCc2cccc3cccnc23)c2nccc(C)c2c1Oc1cccc(C(F)(F)F)c1 [Compound 7] | 400 ± 13.7 |  |  |  |  |  | 
